{"source": "ChEMBL document CHEMBL4145686", "about": "“Discovery of a Potent and Selective Steroidal Glucocorticoid Receptor Antagonist (ORIC-101)” (J Med Chem, 2018)", "key": {"Glucocorticoid receptor [1]": {"target": "T1, Glucocorticoid receptor (Rattus norvegicus, UniProt P06536)", "T1 sequence (P06536 whole entry)": "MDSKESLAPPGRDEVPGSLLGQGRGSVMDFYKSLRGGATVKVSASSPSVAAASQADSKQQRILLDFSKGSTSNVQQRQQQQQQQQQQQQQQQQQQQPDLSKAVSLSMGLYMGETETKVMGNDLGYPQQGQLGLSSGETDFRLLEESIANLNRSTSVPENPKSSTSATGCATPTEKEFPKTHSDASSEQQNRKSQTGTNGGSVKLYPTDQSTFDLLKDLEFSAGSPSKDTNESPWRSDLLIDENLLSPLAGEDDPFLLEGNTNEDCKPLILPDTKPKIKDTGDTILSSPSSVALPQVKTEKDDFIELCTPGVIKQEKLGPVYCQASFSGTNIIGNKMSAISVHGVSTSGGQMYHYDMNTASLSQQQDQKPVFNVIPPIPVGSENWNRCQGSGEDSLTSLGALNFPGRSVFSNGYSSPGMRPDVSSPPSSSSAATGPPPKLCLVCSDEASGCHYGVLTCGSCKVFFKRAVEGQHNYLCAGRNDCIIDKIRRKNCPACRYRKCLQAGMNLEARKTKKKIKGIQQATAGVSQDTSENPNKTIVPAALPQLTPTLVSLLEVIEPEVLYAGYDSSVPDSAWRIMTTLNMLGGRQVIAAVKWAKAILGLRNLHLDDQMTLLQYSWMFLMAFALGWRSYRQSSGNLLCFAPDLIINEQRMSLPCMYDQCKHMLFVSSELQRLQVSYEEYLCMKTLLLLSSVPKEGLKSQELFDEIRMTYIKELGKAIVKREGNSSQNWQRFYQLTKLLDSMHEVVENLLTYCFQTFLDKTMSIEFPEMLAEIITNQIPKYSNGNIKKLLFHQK", "assay": "Antagonist activity at GR in rat PBMC assessed as reduction in dexamethasone-induced GILZ gene expression incubated for 24 hrs by RT-qPCR method", "type": "cell-based"}, "Glucocorticoid receptor [2]": {"target": "T1, Glucocorticoid receptor", "assay": "Antagonist activity at GR in rat PBMC assessed as reduction in dexamethasone-induced FKBP5 gene expression incubated for 24 hrs by RT-qPCR method", "type": "cell-based"}, "Glucocorticoid receptor [3]": {"target": "T2, Glucocorticoid receptor (Homo sapiens, UniProt P04150)", "T2 sequence (P04150 whole entry)": "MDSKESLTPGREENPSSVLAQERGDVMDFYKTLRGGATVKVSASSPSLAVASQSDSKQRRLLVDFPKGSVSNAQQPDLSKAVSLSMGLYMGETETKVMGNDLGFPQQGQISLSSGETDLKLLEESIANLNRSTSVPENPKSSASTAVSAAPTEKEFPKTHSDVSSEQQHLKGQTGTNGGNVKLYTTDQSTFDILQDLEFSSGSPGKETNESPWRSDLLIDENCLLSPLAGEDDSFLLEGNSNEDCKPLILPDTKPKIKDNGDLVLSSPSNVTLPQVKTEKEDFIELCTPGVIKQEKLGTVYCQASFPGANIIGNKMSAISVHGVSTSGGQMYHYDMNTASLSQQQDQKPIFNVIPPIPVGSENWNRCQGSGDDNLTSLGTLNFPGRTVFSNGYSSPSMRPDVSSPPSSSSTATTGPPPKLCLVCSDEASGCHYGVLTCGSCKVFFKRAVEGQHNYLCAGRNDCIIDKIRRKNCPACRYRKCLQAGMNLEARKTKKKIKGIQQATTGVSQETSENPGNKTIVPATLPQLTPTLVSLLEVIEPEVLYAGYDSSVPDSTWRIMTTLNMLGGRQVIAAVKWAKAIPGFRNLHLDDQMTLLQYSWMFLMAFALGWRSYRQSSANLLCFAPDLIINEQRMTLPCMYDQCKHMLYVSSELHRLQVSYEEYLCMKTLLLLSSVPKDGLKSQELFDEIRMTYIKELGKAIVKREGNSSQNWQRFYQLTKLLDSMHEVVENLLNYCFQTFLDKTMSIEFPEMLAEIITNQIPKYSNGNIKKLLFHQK", "assay": "Antagonist activity at GR in human OVCAR5 assessed as reduction in dexamethasone-induced GILZ gene expression incubated for 24 hrs by RT-qPCR method"}, "[4]": {"assay": "Volume of distribution at steady state in mini pig at 0.5 mg/kg, iv", "type": "ADME, organism-based, Sus scrofa", "conditions": "in vivo, read-out: Vdss; call rule not given here"}, "[5]": {"assay": "Unbound plasma concentration in nude mouse xenografted with human OVCAR5 cells at 25 to 75 mg/kg, po dosed as gavage and measured after 6 hrs", "type": "ADME, organism-based", "conditions": "in vivo", "method_in_brief": "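OVCAR5 xenograft mice received dexamethasone 0.5 mg/kg by intraperitoneal injection with or without a single oral gavage dose of the antagonist at 25, 50 or 75 mg/kg. Tumors and plasma collected 6 h later. Tumor FKBP5 mRNA measured by RT-qPCR. Unbound plasma concentration of the antagonist determined, n = 4 mice per group. FKBP5 effects tested by one-way ANOVA with Dunnett's test versus the vehicle group.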"}, "[6]": {"target": "T3, Mineralocorticoid receptor (Homo sapiens, UniProt P08235)", "T3 sequence (P08235 whole entry)": "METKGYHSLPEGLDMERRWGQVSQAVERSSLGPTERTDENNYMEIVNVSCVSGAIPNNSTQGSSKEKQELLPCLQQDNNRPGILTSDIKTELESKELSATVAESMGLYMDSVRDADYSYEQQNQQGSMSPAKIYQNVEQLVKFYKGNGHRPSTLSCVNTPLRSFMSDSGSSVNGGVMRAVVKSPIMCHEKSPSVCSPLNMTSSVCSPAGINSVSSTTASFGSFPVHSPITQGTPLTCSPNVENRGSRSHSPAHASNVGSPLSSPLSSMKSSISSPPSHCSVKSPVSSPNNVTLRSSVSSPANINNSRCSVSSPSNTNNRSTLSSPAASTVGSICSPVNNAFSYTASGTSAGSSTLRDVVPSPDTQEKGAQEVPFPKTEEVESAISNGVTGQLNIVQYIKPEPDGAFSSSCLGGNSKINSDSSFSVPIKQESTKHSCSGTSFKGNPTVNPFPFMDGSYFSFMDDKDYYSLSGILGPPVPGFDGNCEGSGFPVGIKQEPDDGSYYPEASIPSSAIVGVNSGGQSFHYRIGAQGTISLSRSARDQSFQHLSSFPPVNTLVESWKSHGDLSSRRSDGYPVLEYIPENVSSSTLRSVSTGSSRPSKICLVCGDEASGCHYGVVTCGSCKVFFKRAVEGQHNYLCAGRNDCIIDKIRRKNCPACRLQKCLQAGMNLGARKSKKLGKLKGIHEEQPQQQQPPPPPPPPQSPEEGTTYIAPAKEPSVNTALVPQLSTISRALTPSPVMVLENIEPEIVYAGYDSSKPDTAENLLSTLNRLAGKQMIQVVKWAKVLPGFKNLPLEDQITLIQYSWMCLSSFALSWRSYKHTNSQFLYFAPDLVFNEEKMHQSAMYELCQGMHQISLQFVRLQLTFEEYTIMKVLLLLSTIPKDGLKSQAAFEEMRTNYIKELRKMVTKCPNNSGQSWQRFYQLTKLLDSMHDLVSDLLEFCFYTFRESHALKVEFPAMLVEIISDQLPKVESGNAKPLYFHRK", "assay": "Antagonist activity at human MR expressed in CHO-K1 cells assessed as reduction in aldosterone-induced protein interaction between MR and its coactivator SRC at 5 uM incubated for 24 hrs by beta-galactosidase based chemiluminescence assay", "type": "cell-based", "conditions": "cho-k1, 24 h"}}}
{"molecule": "CC(C)N(C)c1ccc([C@H]2C[C@@]3(C)[C@@H](CC[C@@]3(O)C#CC(C)(C)C)[C@@H]3CCC4=CC(=O)CC[C@@H]4[C@H]32)cc1", "values": [{"measurement": "IC50", "setting": "Glucocorticoid receptor [1]", "value": 59.4, "unit": "nM"}, {"measurement": "IC50", "setting": "Glucocorticoid receptor [2]", "value": 45.6, "unit": "nM"}, {"measurement": "IC50", "setting": "Glucocorticoid receptor [3]", "value": 21.2, "unit": "nM"}, {"measurement": "Vd", "setting": "[4]", "value": 7.8, "unit": "L/kg"}, {"measurement": "Cp(f)", "setting": "[5]", "value": "20 to 120", "unit": "nM"}, {"measurement": "inhibition (INH)", "setting": "[6]", "value": "Not Active"}]}
